Test results published in the EternaBench riboswitch data.

Tested on: MS2 coat protein
Test: apparent Kd, MS2 coat protein; higher = weaker binding; RNA-MaP array; FMN 200 µM where present
How it was run: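 Green signal from SNAP-549-labelled MS2 coat protein was normalised to red-channel RNA signal and to the median Fmax of control clusters. The protein was titrated from 0.7 or 1.5 nM, doubling to 3 µM, without and then with constant ligand, over designs transcribed by stalled E. coli RNA polymerase on Illumina sequencing-chip clusters, in 100 mM Tris-HCl pH 7.5, 80 mM KCl, 4 mM MgCl2, BSA, DTT, yeast tRNA and Tween-20. The apparent Kd is the median of filtered per-cluster binding-curve fits.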

[1] = designed as: OFF switch for flavin mononucleotide, no ligand
[2] = ligand present: flavin mononucleotide, designed as: OFF switch for flavin mononucleotide
[3] = designed as: ON switch for flavin mononucleotide, no ligand
[4] = ligand present: flavin mononucleotide, designed as: ON switch for flavin mononucleotide

Sequence | apparent Kd [1] | apparent Kd [2] | apparent Kd [3] | apparent Kd [4]
UCCUCACAUGAGGAUCACCCAUGUGAGGAUAUGGGCCCGGGCCCGUUCGGGCCCGGGCCCAGAAGGCACUGGGU | 42.1 nM | 19 nM | – | –
CUGCUUCGCUAAGGAUAUCACAUUGUCGAUCUGCGUGCAGCCUCCUGACAUGAGGAUCACCCAUGUGAGAAGGUAGACGACGUG | 19.4 nM | 22.5 nM | – | –
GUUAUUAUUAGUUCAUACUAUAAGAUAGAAGGUGAUUUAUUGACAUGAGGAUCACCCAUGUAAUUCAAGGAUAUGUAGAUACUC | – | – | 374 nM | 248 nM
AAUUAACUCACAGGAUAUAGCAGAGGUCGAGUGAACUUACAGGCGACUAGGCUAGAAGGGUGACCACAUGAGGAUCACCCAUGU | – | – | 834 nM | 117 nM
AGCUACGUUUCGUAGCAGCUAGGUGAGGAUAUUCAAAAUUUCACAUGAGGAUCACCCAUGUAUGUGAAGAAGGCGCCUAGAAAG | – | – | 7.29 nM | 4.74 nM
AACGCGUCAGGAUAUGCCAUAAAUUACGUAGUACGACCAUAGUAGAAGGGACAUGAGGAUCACCCAUGUGGGUA | 177 nM | 137 nM | – | –
CUAUUGUGAGGAUAUCAGUAGUAGAACAAUAGUACUACUACUGAGAAGGCACAUGAGGAUCACCCAUGUUCCUC | 61.1 nM | 406 nM | – | –
UCAUCAACGGGCGGGUCGGUUGGACAUGAGGAUCACCCAUGUAGAAGGACCGGUGGGCUCCGGCGGUAGGAUAUACAUUUGGUG | 8.14 nM | 13.3 nM | – | –
GCUGCAUAGGCAGGAUAUGCAAUAAUUCGAAUAAAAUUUAACGAAUUAACAUGAGGAUCACCCAUGUAGAAGGGCCUGUGCAGU | 5.49 nM | 4.69 nM | – | –
AGCGCCAUCGUGAGAUGGCGUAUUACAUGAGGAUCACCCAUGUAGGAUAUCGAUUGCUUUGCAGUCGAGAAGGGCAUGUCCUAG | 35.8 nM | 42.7 nM | – | –
CACCGUUAGAGAGGAUAUCGUACAUGAGGAUCACCCAUGUAAUAAAUGAGAAUUUCGGAUGUAUGCGAGAAGGCUCGAAUCGGC | 53.4 nM | 40.7 nM | – | –
CAAAUCUGAGGAUAUCGAUUUUUGUACAUGAGGAUCACCCAUGUCCUUUUUAUUAAAUCCCGAGAAGGCAGUGUAU | 27.1 nM | 31.2 nM | – | –
CCGGAUACGGGUAGCCUGACAUGAGGAUCACCCAUGUGAUCCAAGGAUAUGGAUCCUAAUUGGAUCCAGAAGGUGGUUGGCUAC | – | – | 682 nM | 369 nM
UAGAUCAAUACAGGAUAUGGUGACGCACAUGAGGAUCACCCAUGUCCGCAGCGUGCUCAGCACGCCCAGAAGGGUAUUGAUUCG | – | – | 786 nM | 80.1 nM
GUAGUCAGUAAUGAAAGCCCGGGCGCAGAAGGCCAGACACAUGAGGAUCACCCAUGUAUCCCUAUGGAGGAUAUGUGUCACGUG | – | – | 113 nM | 30.5 nM
GAUAGGACAGAGAAGGACGUAGCUAGAGAUACUAGCAUAAAGUCUUCAACAUGAGGAUCACCCAUGUAGGAUAUCUGUCCUAUC | 6.43 nM | 6.64 nM | – | –
GAGCGAAAGCUCAAUGUCGAUAGCAGAAGGACAUGAAAACAUGAAAACACAUGAGGAUCACCCAUGUAGGAUAUGCUAUCGACU | 9.43 nM | 84.8 nM | – | –
UGCUACGUUUCGUAGCAGUGUCAUCGAGAAGGCCCUGACAUGAGGAUCACCCAUGUUGUUACAUGGGAGGAUAUCGAUGAUACU | – | – | 12.4 nM | 5.09 nM
AUUAUUUAAGUCAGGAUAUCGUAUUUAUUUAAAUACGAGAAGGGACAUGAGGAUCACCCAUGUAAUAAAUUUUA | 14.2 nM | 20.4 nM | – | –
UUUACAUGAGGAUCACCCAUGUAUAGAACGGUUCAUUAAAGUGAGGAUAUACGAAAUUUAAAAUCGUAGAAGGCACUGGGUACA | – | – | 17 nM | 19.1 nM
CGGUAAACCACAGGAUAUGGCUAGUAUAACUAGCCAGAAGGGUGGUCGAAACCAUGUAAAUACAUGAGGAUCACCCAUGUAUCC | – | – | 496 nM | 47.6 nM

Sequence | apparent Kd [1] | apparent Kd [2] | apparent Kd [3] | apparent Kd [4]
GGACGGUUAGUUAGGAUAUGCUCUACCUCGGUAGAGCAGAAGGGACAUGAGGAUCACCCAUGUGAAAACUGUUC | 19.4 nM | 21.3 nM | – | –
CUAAAUCAUGUAGGAUAUGCGUGGCGAAGCUAUGCAGAAGGACAUGAGGAUCACCCAUGUCUUUCUGUCUGCGUACAGACGGAA | 23.5 nM | 135 nM | – | –
AUAAUUUUAUUUUUCCCAAGAAUCAGAAGGCGUUACAUGAGGAUCACCCAUGUUUUGUAUAGUAACGAGGAUAUGAUAUGGUUA | 15.2 nM | 14.7 nM | – | –
UGGUACUAGGGAGGAUAUGGGAAUAUACAUGAGGAUCACCCAUGUUUAAGAAUGCCGAGAGGCAACUAGAAGGCCCUAGUACCU | – | – | 11.1 nM | 4.85 nM
GUAUGGAGUACAGGAUAUGUAAGUUUUAAGUGUAUUGGUUAUUACUUAACAACAGAAGGGUAUUACAUGAGGAUCACCCAUGUA | – | – | 13.4 nM | 11 nM
GUAGCAUACCGAGGAUAUUCCCGGAAACGGAAAACAUGAGGAUCACCCAUGUGGCGAAAGCCUUGGGAGAAGGCGGAAUGCUAC | – | – | 25.4 nM | 19.4 nM
AAAAAACAUGAGGAUCACCCAUGUAAAAAAAAUGGAGGAUAUUGGAAAAAAAAAAAAAAACGAGAAGGCUAAAAAA | – | – | 84.4 nM | 71.1 nM
AAUAAAAUGAUGUUACAUGAGGAUCACCCAUGUAAGUGAUGGAGAAGGUCCCACGACUUGGGCGGGAAGGAUAUUCAGAGCAUA | – | – | 16.8 nM | 10.3 nM
CUUCGUAUAGAGGAUAUAGGAUACUACGGUGUCCUAGAAGGCUGUACAUGAGGAUCACCCAUGUACUUCAGAUC | 11.7 nM | 13.5 nM | – | –
GUAGUGUAUGUAGGAUAUGUGAAGCAAAGCUUCACAGAAGGACAUGAGGAUCACCCAUGUAUUGCAGCCUGCAAUCAGGCUGCU | 41 nM | 144 nM | – | –
GCAAAGCCUGACAUGAGGAUCACCCAUGUUAGAUUGUUAUGUCAGGAUAUUGUCUAGCAACUAGACAAGAAGGGAUGCUUUGCC | – | – | 603 nM | 50.9 nM
UACAGACAUGAGGAUCACCCAUGUGAGGAUAUCCAUAACGAUAUUACAAGUAUGACAGGGAGAAGGCACAGCAA | 41.3 nM | 52 nM | – | –
GAUUAACAUGAGGAUCACCCAUGUGAGGAUAUGGACUGGCUCACUUUUCGAUUCCCGUCUAGAAGGCGCAUCUU | 39.3 nM | 55.6 nM | – | –
AAACUGCCACAUGAGGAUCACCCAUGUAAAUAAAGUAUUUGGAGAAGGGCGAUAGCAAAGCUAUCGCAGGAUAUCCUCAGGCAG | – | – | 801 nM | 87.9 nM
UUAUUAUAUGUAGGAUAUGCAUAUUGUUGUUAUGCAGAAGGACAUGAGGAUCACCCAUGUAUAUUAUUGUUAUAUAUUAUAUAU | 23.4 nM | 36.7 nM | – | –
UACAUGUGAGGAUAUUAGAUCGCUAACUGGCGGGAGCGAUCUGAGAAGGCACAUGAGGAUCACCCAUGUGUCGU | 16.9 nM | 40.2 nM | – | –
CCUCCACAUGAGGAUCACCCAUGUCAGGAUAUCGUGUGUGCGUUUUCGGUCUUUCGUGCGAGAAGGGACGUCUG | 68.7 nM | 62.9 nM | – | –
CCUUAAAAGAUCCAAAAUUACAACAUGAGGAUCACCCAUGUGCAGGAUAUCGUGCCAGUGAUGUACGAGAAGGGCAGACUCUGC | 147 nM | 170 nM | – | –
AGUAUGUACGCAGGAUAUACAUGAGGAUCACCCAUGUGGAACAGUGUAGUACUAGUUGAUCCUCAGUAGAAGGGCGGUCGAAUA | 63.6 nM | 46.4 nM | – | –
AUCAUUCGUGUAGGAUAUGCGUCAGAAACUGAUGCAGAAGGACAUGAGGAUCACCCAUGUCUUUCUCGAGCUGUAGCUCGAGGA | 21.3 nM | 145 nM | – | –
